Published values pooled from the literature.
Lines come from different studies, so protocols differ.
BCHE: Cholinesterase (BCHE, Equus caballus, UniProt P81908)
AGTR2: Type-2 angiotensin II receptor (AGTR2, Homo sapiens, UniProt P50052)
PTGS1: Prostaglandin G/H synthase 1 (PTGS1, Ovis aries, UniProt P05979)

| Structure (SMILES) | target | assay | conditions | inhibition [%] |
| --- | --- | --- | --- | --- |
| COc1cc2c(cc1OC)C(=O)N(Cc1cccnc1)C2 | BCHE | enzyme activity, inhibitor, Ellman | 1 µM | -12.2 |
| O=C(Nc1ccc(F)c(C(F)(F)F)c1)Nc1nnc(-c2ccncc2)s1 | RecQ-like DNA helicase BLM (BLM, Homo sapiens, UniProt P54132) | enzyme activity, inhibitor | 50 µM | 99 |
| COCc1c(-c2cc3cc(C)cc(OC)c3s2)c2c(N)ncnn2c1CN1CCNC(=O)C1 | AGTR2 | ligand displacement, radioligand | 10 µM | 9 |
| Nc1ccc(-c2ccccc2)c(-c2nc3ccccc3s2)c1 | PTGS1 | enzyme activity, inhibitor, absorbance | 10 µM | 59.1 |
| COc1cc2c(cc1OC)C(=O)N(Cc1cccc(N3CCCCC3)n1)C2 | BCHE | enzyme activity, inhibitor, Ellman | 1 µM | 4.8 |
| CC(C)N1CCC[C@H]1CNC(=O)c1cn(C2CCCC2)c(=O)c2c1c1ccccc1n2C | Androgen receptor (Ar, Rattus norvegicus, UniProt P15207) | ligand displacement, radioligand | 10 µM | 11 |
| COc1cc2c(cc1OC)C(=O)N(Cc1nccc3ccccc13)C2 | BCHE | enzyme activity, inhibitor, Ellman | 1 µM | 2 |
| Cn1cc(-c2cccc(N3CCc4c(sc5c4CC(C)(C)C5)C3=O)c2CO)cc(Nc2ccncn2)c1=O | SRSF protein kinase 2 (SRPK2, Homo sapiens, UniProt P78362) | enzyme activity, inhibitor | 1 µM | -3 |
| COc1cc2c(cc1OC)C(=O)N(Cc1n[nH]c3ccccc13)C2 | BCHE | enzyme activity, inhibitor, Ellman | 1 µM | -2.7 |
| C[C@H](C(=O)N[C@H]1COc2ccccc2[C@@H]1S(C)(=O)=O)c1ccc(F)cc1 | AGTR2 | cell-free assay | 10 µM | 4 |
| Oc1ccc(-c2ncccc2-c2nc3ccccc3s2)cc1 | PTGS1 | enzyme activity, inhibitor, absorbance | 10 µM | 12.5 |
| CN(CCN1CCC(OC(=O)Nc2ccccc2-c2ccccc2)CC1)C(=O)c1ccc(CN2CCC(C(N)=O)CC2)cc1 | AGTR2 | ligand displacement, radioligand | 1 µM | -4 |
| NS(=O)(=O)c1ccc(-c2ncccc2-c2nc3ccccc3s2)cc1 | PTGS1 | enzyme activity, inhibitor, absorbance | 10 µM | 0 |
| Cn1cc(-c2cc(F)cc(N3CCn4c(cc5c4CCCC5)C3=O)c2CO)cc(Nc2ccc(N3CCN(C4COC4)CC3)cn2)c1=O | Serine/threonine-protein kinase MRCK alpha (CDC42BPA, Homo sapiens, UniProt Q5VT25) | enzyme activity, inhibitor | 0.1 µM | 2 |
| COc1cc2c(cc1OC)C(=O)N(CC1CCN(Cc3cccc(C)n3)CC1)C2 | BCHE | enzyme activity, inhibitor, Ellman | 1 µM | 3.4 |
| Cc1ccc(-c2nc3ccccc3s2)c(-c2ccc(S(N)(=O)=O)cc2)c1 | PTGS1 | enzyme activity, inhibitor, absorbance | 10 µM | 9.6 |
| COc1cc2c(cc1OC)C(=O)N(CC1CCN(Cc3cccnc3)CC1)C2 | BCHE | enzyme activity, inhibitor, Ellman | 1 µM | 2.7 |
| Nc1ccc(-c2nc3ccccc3s2)c(-c2cccc(O)c2)c1 | PTGS1 | enzyme activity, inhibitor, absorbance | 10 µM | 27.7 |
| C#Cc1n[nH]c2c(-c3cn(C(C)c4ccccn4)c(=O)[nH]c3=O)cc(F)cc12 (centres unmarked) | Serine/threonine-protein kinase MARK1 (MARK1, Homo sapiens, UniProt Q9P0L2) | enzyme activity, inhibitor | 1 µM | 11.2 |
| Cc1ccc(-c2nc3ccccc3s2)c(-c2ccc(S(C)(=O)=O)cc2)c1 | PTGS1 | enzyme activity, inhibitor, absorbance | 10 µM | 9.7 |
| O=C(Nc1cccnn1)N1CCN([C@@H]2CCOc3cc(C(F)(F)F)ccc32)CC1 | AGTR2 | cell-free assay | 20 µM | 0 |
| CS(=O)(=O)c1ccc(-c2ncc(Cl)cc2-c2nc3ccccc3s2)cc1 | PTGS1 | enzyme activity, inhibitor, absorbance | 10 µM | 0 |
| COc1cc2c(cc1OC)C(=O)N(CC1CCN(Cc3ccc(F)nc3)CC1)C2 | BCHE | enzyme activity, inhibitor, Ellman | 1 µM | -4.8 |
